Assay results from paper PMC3652433 (MedChemComm, 2013).

Experiments:
[1] = biological target: CCR5 (Macaca mulatta, UniProt P61813); assay: CCR5 competitive radioligand binding assay; set-up: species or system rhesus macaque; conditions: relative to maraviroc
[2] = tested on: HIV-1SF162; type: cell-based; conditions: human astrocytes
Method in brief: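 Human astrocytes infected with R5 HIV-1SF162; infection assessed by a luciferase-based read-out of relative Tat protein expression at 18 h post-infection. Dose–response was run per compound first. Fixed levels: test compound 100 nM, CCR5 antagonist reference 100 nM, opioid antagonist reference 1.5 μM. Values are […] ± SEM of three independent experiments; statistics vs uninfected control cells.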

[3] = biological target: CCR5 (Homo sapiens, UniProt P51681); assay: Ca2+ flux assay in Gqi5 transfected CCR5-MOLT-4 cells; type: cell-based; conditions: for Potency decrease in RANTES induced Ca2+ flux inhibition compared to maraviroc: relative to maraviroc
[4] = biological target: hMOR (Homo sapiens, UniProt P35372); type: cell-based; conditions: hMOR-CHO cells with Gqi5; data not shown
[5] = tested on: astroglial cells; assay: Viability of astroglial cells, dual fluorescence labeling with AOPI; type: cell-based, human; conditions: 100 nM, data not shown
[6] = 100 nM, R5 HIV-1SF162, 18 h post-infection

Chain of CCR5 (Homo sapiens, UniProt P51681) (P51681 whole entry): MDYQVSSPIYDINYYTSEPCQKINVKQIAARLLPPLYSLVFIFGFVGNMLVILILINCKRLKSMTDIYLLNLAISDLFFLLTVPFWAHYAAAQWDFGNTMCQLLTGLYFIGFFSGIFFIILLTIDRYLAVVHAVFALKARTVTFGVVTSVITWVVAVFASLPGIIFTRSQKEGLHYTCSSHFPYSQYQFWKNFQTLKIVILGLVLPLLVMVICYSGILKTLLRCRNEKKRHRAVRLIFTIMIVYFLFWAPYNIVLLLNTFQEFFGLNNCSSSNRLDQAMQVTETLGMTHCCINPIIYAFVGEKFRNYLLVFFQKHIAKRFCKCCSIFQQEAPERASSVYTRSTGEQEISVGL
Chain of hMOR (P35372 whole entry): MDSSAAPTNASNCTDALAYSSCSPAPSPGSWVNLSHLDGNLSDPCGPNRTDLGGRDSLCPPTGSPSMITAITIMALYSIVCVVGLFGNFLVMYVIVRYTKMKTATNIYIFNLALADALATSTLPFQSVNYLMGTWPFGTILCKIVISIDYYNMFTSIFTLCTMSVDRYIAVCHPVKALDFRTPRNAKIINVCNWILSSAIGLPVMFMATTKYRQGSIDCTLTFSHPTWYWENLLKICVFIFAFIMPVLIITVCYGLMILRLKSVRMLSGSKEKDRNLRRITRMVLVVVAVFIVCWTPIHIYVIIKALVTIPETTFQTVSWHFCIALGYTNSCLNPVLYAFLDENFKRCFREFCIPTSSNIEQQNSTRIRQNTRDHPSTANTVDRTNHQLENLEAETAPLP

Cc1nnc(C(C)C)n1C1CC2CCC(C1)N2CC[C@H](NC(=O)C1CCC(F)(F)CC1)c1ccc(N)cc1 (some centres unmarked) [compound 4]
Decrease in CCR5 binding affinity compared to maraviroc [1]: approximately 65 fold

O=C1CC[C@@]2(O)[C@H]3Cc4ccc(O)c5c4[C@@]2(CCN3CC2CC2)[C@H]1O5 [naltrexone, reference compound]
Effect on Tat production ([2]; 1.5 μM, R5 HIV-1SF162, 18 h post-infection): did not show significant effect on Tat production

CNC(=O)COCC(=O)NCCCCCCCNC(=O)COCC(=O)Nc1ccc([C@H](CCN2C3CCC2CC(n2c(C)nnc2C(C)C)C3)NC(=O)C2CCC(F)(F)CC2)cc1 (some centres unmarked) [compound 3]
Potency decrease in RANTES induced Ca2+ flux inhibition compared to maraviroc [3]: ~300 fold

CNC(=O)COCC(=O)NCCCCCCCNC(=O)COCC(=O)N[C@@H]1CC[C@@]2(O)[C@H]3Cc4ccc(O)c5c4[C@@]2(CCN3CC2CC2)[C@H]1O5 [compound 2]
MOR agonism in Ca2+ mobilization assay [4]: No agonism was observed

Cc1nnc(C(C)C)n1C1CC2CCC(C1)N2CC[C@H](NC(=O)C1CCC(F)(F)CC1)c1ccc(NC(=O)COCC(=O)NCCCCCCCNC(=O)COCC(=O)N[C@@H]2CC[C@@]3(O)[C@H]4Cc5ccc(O)c6c5[C@@]3(CCN4CC3CC3)[C@H]2O6)cc1 (some centres unmarked) [compound 1]
MOR agonism in Ca2+ mobilization assay [4]: No agonism was observed
CCR5 agonism in Ca2+ assay ([3]; CCR5-MOLT-4 cells with Gqi5, data not shown): no CCR5 agonism was detected
Potency decrease in RANTES induced Ca2+ flux inhibition compared to maraviroc [3]: approximately 60 fold
Effect on viral entry / Tat expression [2, 6]: significantly effective in inhibiting viral entry
Decrease in Tat expression compared to maraviroc alone ([2]; 100 nM, vs maraviroc 100 nM): at least a two-fold decrease in Tat expression
Effect on viability of astroglial cells [5]: did not affect the viability of astroglial cells

maraviroc [reference compound]
Effect on viral entry / Tat expression [2, 6]: considerably inhibited viral entry
